Source: PubChem BioAssay
CHOP inhibitor: inhibitors of CHOP induction in ER stress response; CHO-K1 CHOP-promoter luciferase, tunicamycin-induced, 15-18 h; inhibition, % at 10 µM; 220,000 tested, 3.8% active; AID 2732;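 active = compounds that reduced the stress-induced luciferase reporter signal by more than about 70% of percent inhibition, limit read from the data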;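 note: 0% = tunicamycin plus vehicle and 100% = wells without tunicamycin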
XBP1 UPR activ: activators of adaptive arm of unfolded protein response (XBP1). CHO-XBP1 luciferase reporter, IRE1-XBP1 UPR activation, luminescence; percent of tunicamycin response, DMSO as zero. activation, % at 20 µM. 330,000 tested, 0.33% active. AID 463104;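 active = versus positive control, 20 µM dose yields 30% or more activation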;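 note: 100% = tunicamycin at 10 µg/mL and 0% = DMSO only wells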
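Material: CHO cell line with stable XBP1 luciferase reporter; schedule: 16-18 h cell attachment at 37 °C, then 6 h compound exposure; signal: glow luminescence from Steady-Glo reagent; medium: serum-containing F12 medium, 10% FBS; benchmarks: tunicamycin 10 µg/mL and vehicle-only wells; read-out: percent activation relative to tunicamycin reference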
UPR CHOP act: activators of apoptotic arm of unfolded protein response (CHOP) | CHO-CHOP luciferase reporter, UPR activation, luminescence; percent of tunicamycin response over DMSO baseline | 330,000 tested, 0.34% active | activation, % at 10 µM;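 active = at 10 µM dose, activation of 40% or more, normalized to positive control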;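 note: 100% = tunicamycin at 10 µg/mL and 0% = DMSO alone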
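Evaluation: % reporter activation, DMSO baseline versus tunicamycin full activation; System: CHO-CHOP luciferase reporter cell line; Input: 500 cells/well; Incubation: 6 h compound treatment, 37 °C; Measured by: Steady-Glo luciferase luminescence; Dosing: one dose, 10 µM in 0.5% DMSO; Buffer or medium: F12 medium, 10% FBS; Benchmarks: positive tunicamycin 10 µg/mL, negative DMSO alone.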
hiPSC survival: increases survival of single human iPS cells | AID 602274 | 360,000 tested, 0.044% active | hiPSC single-cell survival, ATPlite luminescence; 100% = ROCK inhibitor wells, 0% = DMSO | survival enhancement, % at 20 µM; in the data active = survival enhancement above about 18%;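 note: cells exposed to compounds for 16 hours before the ATP read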
H9c2 protect: protects H9c2 cardiomyocytes from peroxide injury; 360,000 tested, 0.63% active; protection from H2O2 cell death, % at 20 µM; H2O2 injury protection, ATPLite, 2 h; AID 588492;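 active = compounds giving at least 50% protection of heart cells from peroxide-induced death in the single-dose screen, raw or plate-pattern-corrected value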;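 note: 0% = DMSO wells with peroxide and 100% = DMSO wells without peroxide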
Numbers without * were called inactive; · = no result shown; ! = repeats disagree. Many of the other results were omitted from the sample, so hits are more common in it than they were.

SMILES | CHOP inhibitor | XBP1 UPR activ | UPR CHOP act | hiPSC survival | H9c2 protect
Cc1ccc(CNC(=O)CCc2c(C)nc3c(c(C)nn3-c3ccc(C)cc3)c2C)cc1 | 51 | -1 | 3 | -1 | 0
CC(C)C[C@H]1CN(CCCC[C@H]2CNC(=O)C(=O)N2CCc2ccc(O)cc2)C(=O)C(=O)N1CCc1ccccc1 | · | · | · | 0 | ·
O=C1c2ccccc2C(Nc2ccc(Cl)cn2)N1Cc1ccccc1 (stereo not given) | 80* | -2 | 0 | 4 | -4
O=C(Nc1ccccc1N1CCCCC1)c1cnccn1 | 80* | 4 | -3 | -2 | 3
O=C(NC1CCCCC1)C(c1ccc(F)cc1)N(Cc1ccco1)C(=O)Cn1nnc2ccccc21 (stereo not given) | 74* | 0 | 0 | -2 | -2
COc1cc(C)nc(N2CCCC(C(=O)Nc3ccccc3Br)C2)n1 (stereo not given) | 6 | 1 | 0 | -1 | 1
COC(=O)C[C@@H]1C[C@@H]2c3cc(NS(=O)(=O)c4ccc(F)cc4)ccc3O[C@@H]2[C@H](CO)O1 | · | · | · | 0 | 6
Cc1cn([C@H]2C[C@H](O)[C@@H](CNC(=O)CNC(=O)CN)O2)c(=O)[nH]c1=O | · | · | · | 0 | 4
O=C(CNC(=O)c1ccccc1F)N/N=C/c1cc(Br)ccc1OC(=O)/C=C/c1ccco1 | 35 | -1 | 0 | 0 | 57*
CCN1C(=Nc2ccc(Cl)cc2)SC/C1=C\C(=O)OC | 82* | 3 | 3 | -2 | -15
CCOc1ccc(NC(=O)c2cn(CC(C)C)c(=O)c3c2c2ccccc2n3C)cc1 | 90* | 7 | 1 | 0 | 4
Cc1ccc(NC(=O)Nn2cnnc2)cc1Cl | · | -1 | 4 | 0 | 0
CCCCOC(=O)n1c(=S)oc2cc(Cl)ccc21 | 31 | 0 | 4 | 1 | -17
Cc1cc(OC(C)C(=O)NC2CC(C)(C)NC(C)(C)C2)c2c(C)c(C)c(=O)oc2c1 (stereo not given) | · | · | · | -1 | 11
FC(F)(F)c1cc(Cl)c2nc(-c3ccco3)c(Cc3ccccc3C(F)(F)F)n2c1 | · | · | · | 0 | ·
CCCCc1ccc(-n2c(Cc3cccs3)n[nH]c2=S)cc1 | 77* | 5 | 0 | 4 | -3
c1ccc(SC23CCCCN(CCC2)C32OCCO2)cc1 (stereo not given) | · | · | · | 0 | ·
COc1cccc(-c2cc(NC=O)c3ncc(-c4ccc(C(C)=O)cc4)n3c2)c1 | · | · | · | -2 | 34
Cc1ccc(-c2nc(S(=O)(=O)c3ccc(F)cc3)c(SCC(=O)NCC3CCCO3)o2)cc1 (stereo not given) | 70* | 0 | 0 | 0 | -2
O=C1NC(=O)/C(=C\c2ccccc2OCc2ccc([N+](=O)[O-])cc2)N1 | 57 | 1 | -1 | 1 | -2
Cc1cccc(CN2CCN([C@H]3CS(=O)(=O)N[C@@H]3COCc3ccccc3)CC2)c1 | · | · | · | 0 | 0
Cn1nccc1-c1ccc(C(=O)NCc2ccc(Cl)cc2)c2occc12 | · | · | · | -2 | -6
Cc1cc(C(=O)N/N=C/c2c(CO)cnc(C)c2O)c2ccccc2n1 | · | 0 | 0 | 0 | 55*
Cc1cccc(NC(=O)c2nc[nH]c2C(=O)NCCCCCCNC(=O)c2[nH]cnc2C(=O)Nc2cccc(C)c2)c1 | · | -1 | 3 | 3 | 95*
O=c1c2ccccc2sn1-c1nccs1 | 94* | · | · | -1 | -23
SMILES | CHOP inhibitor | XBP1 UPR activ | UPR CHOP act | hiPSC survival | H9c2 protect
CCCc1nc(SCc2ccccn2)c2c(=O)n(C)c(=O)n(C)c2n1 | 70* | -2 | 3 | -1 | 14
CC(=O)c1ccc(N2CCN(c3ccc(C(F)(F)F)cn3)CC2)cc1 | 83* | · | · | 2 | -9
Cc1ccc2[nH]c(=O)c(CNS(=O)(=O)c3ccccc3)c(-c3ccccc3)c2c1 | 87* | 1 | 1 | 1 | 2
CNC(=O)c1c(NC(=O)c2ccco2)sc2c1CCC2 | · | 0 | 1 | 0 | 4
COc1ccc(NC(=O)Nc2ccccc2OC)cc1 | 37 | 2 | 4 | -1 | -6
COc1ccccc1N1CCN(CCCCOc2cccc3ccccc23)CC1 | 84* | -1 | 0 | -2 | -3
CC(=O)NC(c1ccccc1)c1nc(-c2cccc(C#N)c2)cs1 (stereo not given) | · | · | · | -1 | -1
CCOC(=O)[C@]12CCCC=C1N(Cc1ccco1)C(=O)[C@H](CC(=O)NCC13CC4CC(CC(C4)C1)C3)C2 | · | · | · | 0 | ·
CC(C)Cc1cc(C(=O)Nc2sc3c(c2C#N)CCCC3)no1 | 77* | 0 | 3 | 1 | -21
CC(C)N1C(=O)/C(=C\c2nc3ccccc3c(=O)[nH]2)c2ccccc21 | -37 | · | · | 0 | 85*
Cc1ccc(-c2nn3c(C)nnc3s2)cc1NC(=O)c1ccc(Br)o1 | 20 | 0 | 0 | 1 | 19
CS(=O)(=O)N(CC(=O)N/N=C/c1cccc2c1OCCO2)c1ccccc1Br | 16 | -4 | -1 | 3 | 1
CCOc1nc(-c2ccccc2Cl)ccc1C#N | 71* | 0 | -2 | 4 | -10
CC1(C(=O)Nc2ccc3c(c2)OCO3)CCN1C(=O)CC1CC1 (stereo not given) | · | · | · | -3 | 7
C[C@H]1CN([C@@H](C)CO)S(=O)(=O)c2ccc(Br)cc2O[C@H]1CN(C)C(=O)Cc1ccncc1 | · | · | · | -1 | 3
Cc1cc(C)n(CCC(=O)N/N=C/c2c(O)ccc3ccccc23)n1 | 88* | -1 | -1 | 0 | 44
CC(C)(C)c1ccc(-n2ncc3c2CCCC3NC(=O)c2ccco2)cc1 (stereo not given) | · | · | · | 0 | -8
COc1ccc(Oc2nnc(-c3ccc(C)cc3)c3ccccc23)cc1 | 83* | 0 | 0 | 1 | -9
Cn1c(SCC(=O)c2ccc3c(c2)NC(=O)CO3)nc2ccccc21 | 86* | 1 | 2 | -1 | 4
Cc1ccc(C(=O)Nc2nc(-c3ccccn3)cs2)cc1S(=O)(=O)N1CCOCC1 | · | 3 | 4 | 1 | 73*
COC(=O)c1nn(-c2ccc(OC)cc2)c(=O)cc1O | -14 | -3 | 1 | -1 | 1
Cc1ccc(-n2cc(CNCCCn3ccnc3C)c(-c3ccc(F)cc3)n2)cc1 | -23 | 2 | 1 | -1 | -18
O=c1[nH][nH]c2c1[C@H](c1ccc(F)cc1)O[C@H](CCC(F)(F)F)C2 | · | · | · | 0 | ·
Cc1ccc(S(=O)(=O)N2Cc3ccccc3CC2C(N)=O)cc1 (stereo not given) | · | · | · | 0 | 5
COc1cc(/C=C(\C#N)C(=O)Nc2ccccc2F)ccc1OCCN1CCOCC1 | · | -2 | 0 | 0 | 67*
